Reference: ChEMBL document CHEMBL3603810, “Discovery of Potent and Selective RSK Inhibitors as Biological Probes” (J Med Chem, 2015)
Activity calls are given as the source filed them. The calls are words filed in the database; no cut-off is given here.

How the values were obtained:
[1] = target: Ribosomal protein S6 kinase alpha-3 (Mus musculus, UniProt P18654); assay: Inhibition of RSK2 in mouse BAF cells expressing activated FGFR assessed as reduction of YB1 phosphorylation at Ser102 by electochemiluminescence assay; type: cell-based
Outline: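 Cellular Ser102-phospho-YB1 ECL immunoassay in mouse BAF cells engineered to express activated FGFR. RIPA lysates are bound overnight at 4 °C to high-bind plates. Plates are blocked 2 h at rt with 10% BSA. Detection uses phospho-Ser102 YB1 antibody (1.3 μg/mL, 2 h rt), then sulfo-tag goat anti-rabbit antibody (0.5 μg/mL, 2 h rt), then MSD read buffer.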

[2] = target: Ribosomal protein S6 kinase alpha-3 (Homo sapiens, UniProt P51812)
[3] = target: Serine/threonine-protein kinase PLK1 (Homo sapiens) (UniProt P53350); assay: Binding affinity to DNA-tagged PLK (unknown origin) at 10 uM by qPCR analysis
Outline: (§1)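 Competitive binding panel (KinomeScan) run at 10 μM test concentration, 96 kinases in the panel, or 442 in the expanded panel. Results are reported as […], where smaller values mean stronger binding.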

[4] = target: Ribosomal protein S6 kinase alpha-6 (Homo sapiens) (UniProt Q9UK32); assay: Binding affinity to DNA-tagged RSK4 N-terminal kinase domain (unknown origin) assessed as level of protein captured on solid support at 10 uM by qPCR analysis relative to control; outline: as §1
[5] = target: Ribosomal protein S6 kinase alpha-1 (Homo sapiens) (UniProt Q15418); assay: Binding affinity to DNA-tagged RSK1 N-terminal kinase domain (unknown origin) assessed as level of protein captured on solid support at 10 uM by qPCR analysis relative to control; outline: as §1
[6] = target: Ribosomal protein S6 kinase alpha-2 (Homo sapiens) (UniProt Q15349); assay: Binding affinity to DNA-tagged RSK3 N-terminal kinase domain (unknown origin) assessed as level of protein captured on solid support at 10 uM by qPCR analysis relative to control; outline: as §1
[7] = Clearance in rat liver microsomes; type: ADME; conditions: read-out: CLH
[8] = Volume of distribution at steady state in iv dosed Sprague-Dawley rat; type: ADME, organism-based; conditions: in vivo, read-out: Vdss
Outline: (§2)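 Single-dose plasma pharmacokinetics in male Sprague-Dawley rats following intravenous administration.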

[9] = Plasma half life in iv dosed Sprague-Dawley rat; type: ADME, organism-based; outline: as §2
[10] = Clearance in iv dosed Sprague-Dawley rat; type: ADME, organism-based; conditions: in vivo; outline: as §2
[11] = tested on: Caco-2; assay: Permeability across human Caco2 cells; type: ADME, cell-based

Ribosomal protein S6 kinase alpha-3 (Mus musculus, UniProt P18654), sequence (P18654 whole entry): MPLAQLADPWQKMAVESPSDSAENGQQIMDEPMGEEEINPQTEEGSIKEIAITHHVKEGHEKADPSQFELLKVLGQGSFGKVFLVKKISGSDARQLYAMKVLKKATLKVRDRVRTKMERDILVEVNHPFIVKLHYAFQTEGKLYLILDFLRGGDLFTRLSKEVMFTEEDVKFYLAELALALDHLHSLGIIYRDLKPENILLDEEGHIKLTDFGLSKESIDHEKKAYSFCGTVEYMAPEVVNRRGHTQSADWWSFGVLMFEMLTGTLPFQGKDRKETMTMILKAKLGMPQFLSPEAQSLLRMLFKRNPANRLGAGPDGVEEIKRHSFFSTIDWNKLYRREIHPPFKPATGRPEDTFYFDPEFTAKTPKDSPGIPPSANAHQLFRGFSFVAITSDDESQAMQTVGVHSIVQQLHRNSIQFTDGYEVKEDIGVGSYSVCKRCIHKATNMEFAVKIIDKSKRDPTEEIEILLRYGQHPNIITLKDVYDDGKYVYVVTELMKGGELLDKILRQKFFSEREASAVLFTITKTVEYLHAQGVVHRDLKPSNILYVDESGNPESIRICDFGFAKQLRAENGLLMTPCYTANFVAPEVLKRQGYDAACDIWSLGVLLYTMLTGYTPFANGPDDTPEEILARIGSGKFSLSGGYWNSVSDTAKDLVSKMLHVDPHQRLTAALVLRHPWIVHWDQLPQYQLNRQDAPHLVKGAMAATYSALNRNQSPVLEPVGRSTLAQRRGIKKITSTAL
Ribosomal protein S6 kinase alpha-3 (Homo sapiens, UniProt P51812), sequence (P51812 whole entry): as the sequence (P18654 whole entry) above, with G45V counted along it
Serine/threonine-protein kinase PLK1 (Homo sapiens), sequence (P53350 whole entry): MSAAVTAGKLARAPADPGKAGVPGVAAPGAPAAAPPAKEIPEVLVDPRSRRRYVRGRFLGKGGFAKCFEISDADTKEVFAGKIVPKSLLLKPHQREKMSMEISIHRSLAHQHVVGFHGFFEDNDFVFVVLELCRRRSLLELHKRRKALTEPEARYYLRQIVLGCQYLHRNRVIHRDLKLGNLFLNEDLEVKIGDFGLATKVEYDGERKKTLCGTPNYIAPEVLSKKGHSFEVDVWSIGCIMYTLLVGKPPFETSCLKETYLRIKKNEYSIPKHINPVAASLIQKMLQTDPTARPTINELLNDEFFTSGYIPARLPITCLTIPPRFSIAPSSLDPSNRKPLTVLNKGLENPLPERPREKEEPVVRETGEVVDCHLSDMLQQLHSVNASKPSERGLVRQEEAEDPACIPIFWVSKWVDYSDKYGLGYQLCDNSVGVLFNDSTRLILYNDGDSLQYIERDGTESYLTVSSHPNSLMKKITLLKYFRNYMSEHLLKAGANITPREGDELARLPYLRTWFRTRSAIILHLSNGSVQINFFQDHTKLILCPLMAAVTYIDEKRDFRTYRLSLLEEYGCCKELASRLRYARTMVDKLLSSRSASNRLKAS
Ribosomal protein S6 kinase alpha-6 (Homo sapiens), sequence (Q9UK32 whole entry, the tested form may be a part): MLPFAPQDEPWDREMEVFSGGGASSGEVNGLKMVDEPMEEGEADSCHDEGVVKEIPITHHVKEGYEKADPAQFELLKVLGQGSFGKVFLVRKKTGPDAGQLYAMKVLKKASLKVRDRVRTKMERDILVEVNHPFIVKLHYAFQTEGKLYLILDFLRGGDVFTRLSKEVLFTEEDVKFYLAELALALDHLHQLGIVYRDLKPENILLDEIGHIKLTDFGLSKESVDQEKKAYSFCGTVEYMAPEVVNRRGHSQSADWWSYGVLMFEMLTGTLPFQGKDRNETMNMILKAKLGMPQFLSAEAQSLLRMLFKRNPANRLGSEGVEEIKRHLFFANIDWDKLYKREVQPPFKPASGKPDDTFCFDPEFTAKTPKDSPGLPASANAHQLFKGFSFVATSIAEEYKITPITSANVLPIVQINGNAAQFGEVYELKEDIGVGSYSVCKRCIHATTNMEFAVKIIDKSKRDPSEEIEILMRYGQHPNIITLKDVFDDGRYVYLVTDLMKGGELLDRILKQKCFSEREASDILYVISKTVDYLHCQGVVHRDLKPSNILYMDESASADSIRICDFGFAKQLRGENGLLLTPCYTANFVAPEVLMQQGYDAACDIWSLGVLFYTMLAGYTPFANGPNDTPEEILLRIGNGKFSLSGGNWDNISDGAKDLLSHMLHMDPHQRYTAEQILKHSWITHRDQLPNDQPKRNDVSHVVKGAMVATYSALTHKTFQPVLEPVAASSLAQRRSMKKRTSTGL
Ribosomal protein S6 kinase alpha-1 (Homo sapiens), sequence (Q15418 whole entry, the tested form may be a part): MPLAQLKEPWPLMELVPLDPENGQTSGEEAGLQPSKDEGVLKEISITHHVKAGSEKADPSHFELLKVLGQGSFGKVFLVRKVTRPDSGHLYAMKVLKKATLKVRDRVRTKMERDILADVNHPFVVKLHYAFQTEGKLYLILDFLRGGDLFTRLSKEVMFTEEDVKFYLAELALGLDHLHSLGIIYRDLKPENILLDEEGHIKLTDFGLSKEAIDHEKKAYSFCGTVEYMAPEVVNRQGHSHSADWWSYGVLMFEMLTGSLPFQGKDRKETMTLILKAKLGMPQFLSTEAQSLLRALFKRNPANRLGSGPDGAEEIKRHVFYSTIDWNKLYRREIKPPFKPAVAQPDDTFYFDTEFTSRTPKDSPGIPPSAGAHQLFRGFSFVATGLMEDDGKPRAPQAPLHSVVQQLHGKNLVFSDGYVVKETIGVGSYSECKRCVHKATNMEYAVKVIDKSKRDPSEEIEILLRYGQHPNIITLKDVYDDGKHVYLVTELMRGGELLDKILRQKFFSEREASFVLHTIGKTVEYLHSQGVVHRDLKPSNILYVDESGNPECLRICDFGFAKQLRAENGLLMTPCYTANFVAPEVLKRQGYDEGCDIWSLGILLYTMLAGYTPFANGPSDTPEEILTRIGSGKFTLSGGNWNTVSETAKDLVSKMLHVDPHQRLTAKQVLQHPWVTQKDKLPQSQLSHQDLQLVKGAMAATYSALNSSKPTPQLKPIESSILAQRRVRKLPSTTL
Ribosomal protein S6 kinase alpha-2 (Homo sapiens), sequence (Q15349 whole entry, the tested form may be a part): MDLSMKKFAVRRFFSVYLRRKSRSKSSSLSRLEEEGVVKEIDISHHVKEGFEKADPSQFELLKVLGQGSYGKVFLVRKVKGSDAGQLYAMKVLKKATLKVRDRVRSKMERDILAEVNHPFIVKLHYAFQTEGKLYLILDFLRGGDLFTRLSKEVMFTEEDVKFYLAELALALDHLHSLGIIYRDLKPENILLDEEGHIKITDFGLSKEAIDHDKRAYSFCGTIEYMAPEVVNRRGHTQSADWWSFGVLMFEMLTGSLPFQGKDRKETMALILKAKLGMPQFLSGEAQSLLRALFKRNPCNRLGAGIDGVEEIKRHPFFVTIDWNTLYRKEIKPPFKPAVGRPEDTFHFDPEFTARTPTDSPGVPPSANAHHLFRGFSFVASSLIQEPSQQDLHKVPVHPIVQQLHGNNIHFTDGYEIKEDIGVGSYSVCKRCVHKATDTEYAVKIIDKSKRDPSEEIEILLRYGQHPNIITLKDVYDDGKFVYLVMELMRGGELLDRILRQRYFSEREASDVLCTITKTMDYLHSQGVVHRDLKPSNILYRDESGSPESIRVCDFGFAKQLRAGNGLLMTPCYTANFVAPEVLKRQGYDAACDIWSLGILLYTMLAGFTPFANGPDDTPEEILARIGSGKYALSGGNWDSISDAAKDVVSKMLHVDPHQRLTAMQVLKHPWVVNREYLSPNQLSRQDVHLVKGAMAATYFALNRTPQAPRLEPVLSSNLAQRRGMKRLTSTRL

SMILES | EC50 [1] [µM] | IC50 [2] [µM] | also measured
Oc1ccc(-c2[nH]ncc2-c2ccccc2)cc1 | > 20 | 0.15 | –
Oc1c(F)cc(-c2cnccc2C2CCNCC2)cc1F | > 20 | 2.1 | –
Oc1c(Cl)cc(-c2cnccc2-c2ccc(F)cc2)cc1Cl | > 20 | 4.8 | –
Oc1ccc(-c2ccncc2-c2cc(F)c(O)c(F)c2)cc1 | 6.4 | 0.05 | –
COc1ccc(-c2ccncc2-c2cc(F)c(O)c(F)c2)cn1 | 5.3 | 0.08 | –
COc1cccc(-c2ccncc2-c2cc(F)c(O)c(F)c2)c1 | 5.6 | 0.046 | –
Oc1c(F)cc(-c2cnccc2-c2ccccc2)cc1F | 4.2 | 0.06 | –
Oc1ccc(-c2cn[nH]c2-c2ccccc2)cc1 | > 20 | 2.5 | –
Oc1c(F)cc(-c2cnccc2-c2ccc(F)cc2)cc1F | 10.4 | 0.094 | –
Oc1ccc(-c2cn[nH]c2-c2ccc(O)cc2)cc1 | 2.8 | 0.024 | permeability [11]: permeable
CC(C)c1ccncc1-c1cc(F)c(O)c(F)c1 | > 20 | 0.78 | –
Cc1cccc(-c2ccncc2-c2cc(F)c(O)c(F)c2)c1 | 4.1 | 0.032 | –
Oc1c(F)cc(-c2cnccc2-c2cccc(N3CCOCC3)c2)cc1F | 2.3 | 0.018 | –
Oc1ccc(-c2ccncc2-c2ccc(O)cc2)cc1 | 9.3 | 0.18 | permeability [11]: permeable
CC(C)CNc1cc(-c2ccc(N3CCN(C)CC3)cc2)c(-c2cc(F)c(O)c(F)c2)cn1 | 2.5 | 0.022 | –
Nc1n[nH]c(-c2ccc(O)cc2)c1-c1ccccc1 | 3.2 | 0.053 | –

Now those with a lower EC50 [1], led by results:

EC50 [1] [µM] | IC50 [2] [µM] | SMILES | also measured
2.2 | 0.13 | Oc1c(F)cc(-c2cnccc2C2CCOCC2)cc1F | –
2.1 | 0.02 | CNC(=O)c1ccc(-c2ccncc2-c2cc(F)c(O)c(F)c2)cc1 | –
1.6 | 0.007 | Cc1ccc(-c2ccncc2-c2cc(F)c(O)c(F)c2)cc1 | –
1.5 | 0.023 | Cc1ccc(-c2nc(NC(C)C)ncc2-c2cc(F)c(O)c(F)c2)cc1 | –
1.4 | 0.006 | Oc1ccc(-c2cn[nH]c2-c2cc(F)c(O)c(F)c2)cc1 | –
1.1 | 0.005 | Oc1c(F)cc(-c2cnccc2-c2cccc(-c3cn[nH]c3)c2)cc1F | –
1.1 | 0.004 | CN1CCN(c2cccc(-c3ccncc3-c3cc(F)c(O)c(F)c3)c2)CC1 | –
1.1 | 0.008 | COc1ccc(-c2ccncc2-c2cc(F)c(O)c(F)c2)cc1 | –
0.69 | 0.006 | Cc1ccc(Nc2cc(-c3ccc(N4CCN(C)CC4)cc3)c(-c3cc(F)c(O)c(F)c3)cn2)cc1 | –
0.69 | 0.013 | CNc1ncc(-c2cc(F)c(O)c(F)c2)c(-c2ccc(C)cc2)n1 | –
0.61 | 0.02 | CC(C)Nc1ncc(-c2cc(F)c(O)c(F)c2)c(-c2ccc(N3CCN(C)CC3)cc2)n1 | –
0.58 | 0.014 | CNc1cc(-c2ccc(N3CCN(C)CC3)cc2)c(-c2cc(F)c(O)c(F)c2)cn1 | –
0.5 | – | CC(C)CCN1c2nc(Nc3cc(F)c(O)c(F)c3)ncc2N(C)C(=O)[C@H]1C | Activity [3]: Active
0.49 | 0.004 | NCCOc1cccc(-c2ccncc2-c2cc(F)c(O)c(F)c2)c1 | –
0.44 | 0.006 | CN1CCN(c2ccc(-c3cc(N)ncc3-c3cc(F)c(O)c(F)c3)cc2)CC1 | –
0.36 | 0.01 | Cc1ccc(-c2nc(N)ncc2-c2cc(F)c(O)c(F)c2)cc1 | –
0.34 | 0.005 | CN1CCN(c2ccc(-c3ccncc3-c3cc(F)c(O)c(F)c3)cc2)CC1 | microsomal CLint [7]: 170 µL/min/mg; Vd [8]: 1.6 L/kg; half-life [9]: 13 min; clearance [10]: 9.96 L/h/kg
0.21 | 0.004 | Oc1c(F)cc(-c2cnccc2-c2ccc(N3CCOCC3)cc2)cc1F | Activity [3]: inactive; Activity [4]: 0%; Activity [5]: 0%; Activity [6]: 0.05%
0.14 | 0.006 | Oc1c(F)cc(-c2cnccc2-c2ccc(N3CCNCC3)cc2)cc1F | –
